The values below come from ChEMBL document CHEMBL2021927, “Synthesis and evaluation of the cytotoxicities of tetraindoles: observation that the 5-hydroxy tetraindole (SK228) induces G₂ arrest and apoptosis in human breast cancer cells” (J Med Chem, 2012).

In experiment [1] the test system is MCF7. Nature of the experiment: Ratio of IC50 for 3,3'-diindolylmethane to compound for human MCF7 cells after 48 hrs by MTT assay. The class given is functional.
The test system of experiment [2] is MDA-MB-231. Briefly: Antiproliferative activity against human MDA-MB-231 cells assessed as decrease in cell count at 0.1 to 0.8 uM by trypan blue dye exclusion assay. The note with it: TDE = time-dependent effect. In kind it is functional, cell-based. In short, it runs like this:
(§1)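 MDA-MB-231 cells seeded at 2 × 10^5 per well in 6-well plates, treated 24 h later in triplicate with compound (0.1–0.8 μM) or DMSO vehicle in 10% FBS DMEM/F12. Cells harvested by trypsinization at 24, 48 and 72 h, stained with 0.4% trypan blue and counted on a hemocytometer; three independent experiments.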

Experiment [3] concerns MDA-MB-231. Briefly: Antiproliferative activity against human MDA-MB-231 cells assessed as decrease in cell count after 72 hrs by trypan blue dye exclusion assay. In kind it is functional, cell-based. In short, it runs like this: as §1
The test system of a further experiment is MDA-MB-361. Briefly: Growth inhibition of human MDA-MB-361 cells after 48 hrs by MTT assay. In kind it is functional, cell-based. The following applies: MDA-MB-361, 48 h.
The next experiment deals with MDA-MB-468. Nature of the experiment: Growth inhibition of human MDA-MB-468 cells after 48 hrs by MTT assay. The class given is functional, cell-based. The following applies: MDA-MB-468, 48 h.
The next experiment relates to Detroit 551. Nature of the experiment: Selectivity ratio of IC50 for human Detroit 551 cells to IC50 for human A549 cells.
In experiment [4] the test system is MDA-MB-231. Briefly: Cell cycle arrest in human MDA-MB-231 cells at accumulation at G1 phase at 0.8 uM after 24 hrs by propidium iodide staining-based flow cytometric analysis (reference value: 48%). The class given is functional.
Experiment [5] has as its system MDA-MB-231. Briefly: Cell cycle arrest in human MDA-MB-231 cells at accumulation at S phase at 0.8 uM after 24 hrs by propidium iodide staining-based flow cytometric analysis (reference value: 20%). In kind it is functional.
The test system of experiment [6] is MDA-MB-231. Nature of the experiment: Cell cycle arrest in human MDA-MB-231 cells at accumulation at G2/M phase at 0.8 uM after 24 hrs by propidium iodide staining-based flow cytometric analysis (reference value: 30%). In kind it is functional.
Experiment [7] concerns MDA-MB-231. Nature of the experiment: Cell cycle arrest in human MDA-MB-231 cells at accumulation at S phase at 0.8 uM after 48 hrs by propidium iodide staining-based flow cytometric analysis (reference value: 20%). The class given is functional.
Experiment [8] deals with MDA-MB-231. Nature of the experiment: Induction of apoptosis in human MDA-MB-231 cells assessed as DNA ladder formation at 0.4 to 1.6 uM after 48 hrs by agarose gel electrophoretic analysis. The class given is functional, cell-based. In short, it runs like this:
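MDA-MB-231 cells seeded at 1 × 10^6 per dish, treated 24 h later with 0, 0.4, 0.8, 1.2 or 1.6 μM or DMSO for 48 h at 37 °C, 5% CO2. Cells lysed in TE buffer with 0.25% NP40 (pH 7.5). Lysate digested with RNase A then proteinase K, each 1 h at 37 °C. DNA resolved on 1.8% agarose gel.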

The test system of experiment [9] is MDA-MB-231. Briefly: Induction of apoptosis in human MDA-MB-231 cells assessed as bak protein level after 24 hrs by Western blot analysis. The class given is functional, cell-based. In short, it runs like this:
(§2)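 MDA-MB-231 cells treated with 0.2, 0.4 or 0.8 μM for 24 and 48 h. Attached and floating cells were lysed in RIPA-type buffer with protease inhibitors, and protein was quantified by BCA. Equal protein was run on 10%/15% SDS-PAGE and transferred to nitrocellulose. Blots were probed 1 h at room temperature for phospho-cdc2, cyclin B1, caspase-3, bak/bcl-2 or actin loading control, with HRP secondary and ECL detection.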

In experiment [10] the test system is MDA-MB-231. Nature of the experiment: Induction of apoptosis in human MDA-MB-231 cells assessed as bak protein level after 48 hrs by Western blot analysis. The class given is functional, cell-based. In short, it runs like this: as §2
The test system of experiment [11] is MCF7. Briefly: Growth inhibition of human MCF7 cells after 48 hrs by MTT assay. The following applies: MCF7, 48 h. In kind it is functional, cell-based.

Molecules are shown by their SMILES. Active and inactive are the calls of the source. No cut-off for these calls is given here.

On to `Oc1ccc2[nH]cc(C(c3ccc(C(c4c[nH]c5ccc(O)cc45)c4c[nH]c5ccc(O)cc45)cc3)c3c[nH]c4ccc(O)cc34)c2c1`, for which the Ratio IC50 is 57 with MCF7 [1] and over 6.9 with Detroit 551. Further, the Activity result in the experiment with MDA-MB-231 [2] was “tde”; in the experiment on MDA-MB-231 [3], “Dose-dependent effect”; in the experiment on MDA-MB-231 [4], 31%; with MDA-MB-231 [5] it was 23%; with MDA-MB-231 [6], 40%; with MDA-MB-231 [7], 20%. Also, the IC50 with MDA-MB-361 was 2070 nM; in the experiment on MDA-MB-468, 830 nM; in the experiment on MCF7 [11], 880 nM. For the same compound, the outcome with MDA-MB-231 [8], with MDA-MB-231 [9] and with MDA-MB-231 [10] was Active.
